Assay results: paper PMC3263826 (ACS medicinal chemistry letters, 2011)

Assays:
[1] = tested on: MPTP-mouse model for Parkinson's disease; conditions: cited from earlier work
rat MAO A = target: T1, rat MAO A (Rattus norvegicus, UniProt P21396); test: Inhibition of purified recombinant rat MAO A; assay type: biochemical; conditions: accessible concentration range (~100 μM)
T1 sequence (P21396 1-526): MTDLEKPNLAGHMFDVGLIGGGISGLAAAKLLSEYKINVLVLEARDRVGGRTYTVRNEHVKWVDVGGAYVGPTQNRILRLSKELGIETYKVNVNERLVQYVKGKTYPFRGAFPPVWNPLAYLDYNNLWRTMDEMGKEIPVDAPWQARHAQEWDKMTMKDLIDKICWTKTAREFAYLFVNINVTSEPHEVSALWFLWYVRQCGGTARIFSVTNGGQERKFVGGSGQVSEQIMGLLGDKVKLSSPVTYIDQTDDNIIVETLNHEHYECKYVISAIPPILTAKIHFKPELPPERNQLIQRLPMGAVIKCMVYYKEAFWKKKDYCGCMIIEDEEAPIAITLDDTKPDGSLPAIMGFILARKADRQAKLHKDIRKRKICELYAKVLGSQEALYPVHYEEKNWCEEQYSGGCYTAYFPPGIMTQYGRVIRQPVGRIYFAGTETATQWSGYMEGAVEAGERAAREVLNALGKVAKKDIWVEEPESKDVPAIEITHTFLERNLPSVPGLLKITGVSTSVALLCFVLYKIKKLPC

[2] = target: human histone demethylase LSD1 (Homo sapiens, UniProt O60341); test: Inhibition of human histone demethylase LSD1; assay type: biochemical; conditions: concentrations up to 100 μM
Outline: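 Enzyme is recombinant human LSD1 purified as a complex with CoREST. Test compound was assayed at concentrations up to 100 μM.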

human MAO A = target: T2, human MAO A (Homo sapiens, UniProt P21397); test: Inhibition of purified recombinant human MAO A; assay type: biochemical; conditions: for inhibition pattern with MAO A: species not given
T2 sequence (P21397 1-527): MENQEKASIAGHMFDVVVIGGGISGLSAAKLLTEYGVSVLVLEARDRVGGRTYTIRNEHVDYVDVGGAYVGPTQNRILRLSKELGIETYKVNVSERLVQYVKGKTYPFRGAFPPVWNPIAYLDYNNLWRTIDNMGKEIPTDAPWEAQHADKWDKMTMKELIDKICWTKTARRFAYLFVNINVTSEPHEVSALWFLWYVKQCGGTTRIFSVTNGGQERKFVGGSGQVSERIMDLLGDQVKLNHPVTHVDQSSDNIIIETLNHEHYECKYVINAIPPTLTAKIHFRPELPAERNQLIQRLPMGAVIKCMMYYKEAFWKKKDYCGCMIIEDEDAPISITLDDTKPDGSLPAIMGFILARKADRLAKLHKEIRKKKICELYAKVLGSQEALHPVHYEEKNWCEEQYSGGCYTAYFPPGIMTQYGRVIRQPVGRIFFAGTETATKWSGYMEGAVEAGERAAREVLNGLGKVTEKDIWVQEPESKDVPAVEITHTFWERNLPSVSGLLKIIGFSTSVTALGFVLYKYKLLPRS

[3] = cited from earlier work
human MAO B = target: T3, human MAO B (Homo sapiens, UniProt P27338); test: Inhibition of purified recombinant human MAO B; assay type: biochemical; conditions: for inhibition pattern with MAO B: species not given
T3 sequence (P27338 1-520): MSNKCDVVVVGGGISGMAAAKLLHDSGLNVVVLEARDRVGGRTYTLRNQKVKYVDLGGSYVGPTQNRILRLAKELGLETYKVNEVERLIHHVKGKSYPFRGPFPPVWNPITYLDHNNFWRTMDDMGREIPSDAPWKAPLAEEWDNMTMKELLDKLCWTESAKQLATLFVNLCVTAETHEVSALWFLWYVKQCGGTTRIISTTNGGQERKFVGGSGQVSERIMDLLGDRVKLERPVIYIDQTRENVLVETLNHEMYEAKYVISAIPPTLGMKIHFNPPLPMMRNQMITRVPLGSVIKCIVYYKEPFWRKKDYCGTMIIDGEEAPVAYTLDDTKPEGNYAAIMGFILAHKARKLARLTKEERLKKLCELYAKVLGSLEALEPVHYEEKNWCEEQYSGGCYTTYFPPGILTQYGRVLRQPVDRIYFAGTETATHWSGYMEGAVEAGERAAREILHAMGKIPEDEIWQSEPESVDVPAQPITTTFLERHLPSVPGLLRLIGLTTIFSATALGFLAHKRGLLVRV

inhibitory activity against rat MAO A (rat MAO A)	inhibition of LSD1 [2]	inhibitory activity against human MAO A (human MAO A; accessible concentration range (~100 μM))	inhibition pattern with MAO B (human MAO B)	inhibition pattern with MAO A (human MAO A)	substrate of MAO A (human MAO A; time course of hours)	substrate of MAO B (human MAO B; time course of hours)	SMILES	neuroprotection in MPTP-mouse model [1]	brain (therapeutic neuroprotective) concentration ([3]; monkey, in vivo)	plasma concentration ([3]; monkeys with induced symptoms characteristic of Parkinson's disease)
does not exhibit any inhibitory activity	No inhibition	does not exhibit any inhibitory activity	competitively	–	–	–	CCc1ccc(CCOc2ccc(CC3SC(=O)NC3=O)cc2)nc1 (centres unmarked) [Pioglitazone, pioglitazone]	effective neuroprotectant	~ 0.14 μM	~ 4.9 μM
–	No inhibition	–	competitively	competitively	very slow substrate	very slow substrate	CN(CCOc1ccc(CC2SC(=O)NC2=O)cc1)c1ccccn1 (centres unmarked) [Rosiglitazone, rosiglitazone]	–	–	–
–	–	–	non-competitive	non-competitive	–	–	Cc1c(C)c2c(c(C)c1O)CCC(C)(COc1ccc(CC3SC(=O)NC3=O)cc1)O2 (centres unmarked) [Troglitazone, troglitazone]	–	–	–
